Five compounds from ChEMBL document CHEMBL1155725, “Antimicrobial cuparene-type sesquiterpenes, enokipodins C and D, from a mycelial culture of Flammulina velutipes” (2001) can be followed below.

The test system of experiment [1] is Bacillus subtilis. Kind of experiment: Antimicrobial activity against Bacillus subtilis LMA0011 at 25 ug/8 mm disk after 18 hrs by paper disk method. Format: functional. In a few lines:
(§1)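 Disk diffusion: 25 or 50 µg sample in acetone (20 µL) on air-dried 8 mm paper disk, placed on agar seeded with organism; plates held overnight at 4 °C for diffusion, then 37 °C for 18 h. Read-out: diameter of clear inhibition zone; triplicate.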

For experiment [2], the system named is Bacillus subtilis. In words: Antimicrobial activity against Bacillus subtilis LMA0011 at 50 ug/8 mm disk after 18 hrs by paper disk method. Format: functional. In a few lines:
as §1

Experiment [3] concerns Staphylococcus aureus. Kind of experiment: Antimicrobial activity against Staphylococcus aureus AHU1142 at 25 ug/8 mm disk after 18 hrs by paper disk method. The class given is functional. In short, it runs like this:
as §1

The subject of experiment [4] is Staphylococcus aureus. In words: Antimicrobial activity against Staphylococcus aureus AHU1142 at 50 ug/8 mm disk after 18 hrs by paper disk method. Format: functional. In short, it runs like this:
as §1

The test system of experiment [5] is Escherichia coli. Kind of experiment: Antimicrobial activity against Escherichia coli AHU1714 at 25 ug/8 mm disk after 18 hrs by paper disk method. The class given is functional. In a few lines:
as §1

Experiment [6] concerns Escherichia coli. Kind of experiment: Antimicrobial activity against Escherichia coli AHU1714 at 50 ug/8 mm disk after 18 hrs by paper disk method. Format: functional. In short, it runs like this:
as §1

The test system of experiment [7] is Pseudomonas fluorescens. In words: Antimicrobial activity against Pseudomonas fluorescens AHU1719 at 25 ug/8 mm disk after 18 hrs by paper disk method. The class given is functional. In short, it runs like this:
as §1

Experiment [8] has as its system Pseudomonas fluorescens. Kind of experiment: Antimicrobial activity against Pseudomonas fluorescens AHU1719 at 50 ug/8 mm disk after 18 hrs by paper disk method. Format: functional. In short, it runs like this: as §1
In the next experiment the test system is Cladosporium herbarum. In words: Antifungal activity against Cladosporium herbarum AHU9262 after 3 days by TLC plate assay. Format: functional, organism-based. In a few lines:
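TLC bioautography: EtOAc extract of culture filtrate (equivalent to 0.25 mL medium) developed in CHCl3–MeOH 25:1, sprayed with C. herbarum spore suspension, incubated 25 °C under humid conditions for 3 days; inhibitory zones matched to UV 254 nm spots.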

The subject of experiment [9] is Bacillus subtilis. In words: Antimicrobial activity against Bacillus subtilis LMA0011 at 12.5 ug/8 mm disk after 18 hrs by paper disk method. Format: functional. In short, it runs like this:
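Positive-control disk diffusion: pentachlorophenol 12.5 µg on 8 mm paper disk on seeded agar; overnight at 4 °C, then 37 °C for 18 h; clear inhibition-zone diameter measured; triplicate.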

The source made the active and inactive calls. The rule behind the calls is not given here.

Regarding `Cc1cc2c(cc1O)[C@@]1(C)[C@H](O)C[C@@](O)(O2)C1(C)C` [ENOKIPODIN C], the “inhibition zone (IZ)” value in the experiment on Bacillus subtilis [1] worked out at 20 mm; with Bacillus subtilis [2], 26 mm; with Staphylococcus aureus [3], 18 mm; in the experiment on Staphylococcus aureus [4], 21.2 mm; in the experiment with Escherichia coli [5], 0 mm; in the experiment on Escherichia coli [6], 0 mm. Also, the “inhibition zone (IZ)” value in the experiment with Pseudomonas fluorescens [7] and in the experiment on Pseudomonas fluorescens [8] was 0 mm throughout. For the same compound, the outcome in the experiment on Cladosporium herbarum was Active.
As to `CC1=CC(=O)C([C@@]2(C)CCC(=O)C2(C)C)=CC1=O` [ENOKIPODIN B], the “inhibition zone (IZ)” value in the experiment with Bacillus subtilis [1] was 17 mm; in the experiment with Bacillus subtilis [2] it was 21 mm; in the experiment on Staphylococcus aureus [3], 0 mm; in the experiment on Staphylococcus aureus [4], 14 mm; in the experiment on Escherichia coli [5], 0 mm; with Escherichia coli [6], 0 mm. Further, in the experiment on Cladosporium herbarum, the outcome was Active.
For `Cc1cc2c(cc1O)[C@@]1(C)CC[C@@](O)(O2)C1(C)C` [ENOKIPODIN A], the “inhibition zone (IZ)” value was found to be 28 mm in the experiment on Bacillus subtilis [1]; 32.6 mm in the experiment on Bacillus subtilis [2]; 19.2 mm with Staphylococcus aureus [3]; 25.2 mm in the experiment on Staphylococcus aureus [4]; 0 mm in the experiment with Escherichia coli [5]; 0 mm in the experiment on Escherichia coli [6]. Also, the “inhibition zone (IZ)” value in the experiment on Pseudomonas fluorescens [7] and with Pseudomonas fluorescens [8] was 0 mm each time. In the experiment on Cladosporium herbarum, the result was Active.
As to `CC1=CC(=O)C([C@@]2(C)[C@H](O)CC(=O)C2(C)C)=CC1=O` [ENOKIPODIN D], the “inhibition zone (IZ)” value came to 11 mm in the experiment with Bacillus subtilis [1]; 16 mm in the experiment with Bacillus subtilis [2]; 0 mm in the experiment with Staphylococcus aureus [3]; 11.6 mm in the experiment on Staphylococcus aureus [4]; 0 mm in the experiment with Escherichia coli [5]; 0 mm with Escherichia coli [6]. Moreover, the result in the experiment with Cladosporium herbarum was Active.
Regarding `Oc1c(Cl)c(Cl)c(Cl)c(Cl)c1Cl` [PENTACHLOROPHENOL], the results for the “inhibition zone (IZ)” value in the experiment with Bacillus subtilis [1] and with Bacillus subtilis [9] were 31 mm and 26.6 mm, respectively.
